Data reported in ChEMBL document CHEMBL3232762, “Synthesis and biological evaluation of a novel sigma-1 receptor antagonist based on 3,4-dihydro-2(1H)-quinolinone scaffold as a potential analgesic” (Eur J Med Chem, 2014).
Active and inactive are the calls of the source. The rule behind the calls is not given here.

Columns and labels:
[1] = Displacement of [3H]-DTG from sigma 2 receptor in Dunkin Hartley guinea pig membrane after 120 mins by liquid scintillation counting analysis […]; type: cell membranes, Cavia porcellus
Cavia porcellus = species on record: Cavia porcellus; test: Selectivity ratio of Ki for sigma 2 receptor in Dunkin Hartley guinea pig membrane to Ki for sigma 1 receptor in Dunkin Hartley guinea pig membrane; type: cell membranes
[2] = molecular target: Sigma non-opioid intracellular receptor 1 (Cavia porcellus, UniProt Q60492); test: Displacement of [3H]-(+)-pentazocine from sigma 1 receptor in Dunkin Hartley guinea pig membrane after 180 mins by liquid scintillation counting analysis; type: cell membranes
Mus musculus [3] = test: Antinociceptive activity in Kunming mouse assessed as reduction in formalin-induced pain behaviour at 80 mg/kg, ip administered 15 mins before fomalin injection measured during second phase of 15 to 45 mins after formalin challenge; type: functional
Outline: (§1)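 Kunming mice (20 ± 2.0 g), 10–12 per group, dosed i.p. in 30% PEG 400 (10 mL/kg) 15 min before intraplantar formalin. Paw licking/biting time was scored in phase I (0–5 min) and phase II (15–45 min). Antinociception (%) = (vehicle licking time − drug licking time)/vehicle licking time × 100. Two-way ANOVA with Newman-Keuls test.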

[4] = molecular target: Sigma non-opioid intracellular receptor 1 (Cavia porcellus) (UniProt Q60492); test: Ratio of Ki for sigma 1 receptor in Dunkin Hartley guinea pig membrane in absence of phenytoin to Ki for sigma 1 receptor in Dunkin Hartley guinea pig membrane in presence of phenytoin; type: cell membranes
Mus musculus [5] = test: Antinociceptive activity in Kunming mouse assessed as reduction in formalin-induced pain behaviour at 160 mg/kg, ip administered 15 mins before fomalin injection measured during first phase of 0 to 5 mins after formalin challenge; type: functional; outline: as §1
Mus musculus [6] = test: Antinociceptive activity in Kunming mouse assessed as reduction in formalin-induced pain behaviour at 160 mg/kg, ip administered 15 mins before fomalin injection measured during second phase of 15 to 45 mins after formalin challenge; type: functional; outline: as §1
Mus musculus [7] = test: Antinociceptive activity in Kunming mouse assessed as reduction in formalin-induced pain behaviour at 80 mg/kg, ip administered 15 mins before fomalin injection measured during first phase of 0 to 5 mins after formalin challenge; type: functional; outline: as §1
Mus musculus [8] = test: Antinociceptive activity in Kunming mouse assessed as reduction in formalin-induced pain behaviour at 40 mg/kg, ip administered 15 mins before fomalin injection measured during second phase of 15 to 45 mins after formalin challenge; type: functional; outline: as §1
Mus musculus [9] = test: Antinociceptive activity in ip dosed Kunming mouse assessed as reduction in formalin-induced pain behaviour administered 15 mins before fomalin injection measured during first phase of 0 to 5 mins after formalin challenge; type: functional; outline: as §1
Mus musculus [10] = test: Antinociceptive activity in Kunming mouse assessed as reduction in formalin-induced pain behaviour at 40 mg/kg, ip administered 15 mins before fomalin injection measured during first phase of 0 to 5 mins after formalin challenge; type: functional; outline: as §1
Mus musculus [11] = test: Antinociceptive activity in ip dosed Kunming mouse assessed as reduction in formalin-induced pain behaviour administered 15 mins before fomalin injection measured during second phase of 15 to 45 mins after formalin challenge; type: functional; outline: as §1
Mus musculus [12] = test: Antinociceptive activity against formalin-induced pain in Kunming mouse assessed as reduction in mean licking and biting time at 80 mg/kg, ip administered 15 mins before fomalin injection measured during first phase of 0 to 5 mins after formalin challenge; type: functional; conditions: route intraperitoneal
Mus musculus [13] = test: Antinociceptive activity against formalin-induced pain in Kunming mouse assessed as reduction in mean licking and biting time at 80 mg/kg, ip administered 15 mins before fomalin injection measured during second phase of 15 to 45 mins after formalin challenge; type: functional; conditions: route intraperitoneal
[14] = molecular target: Sigma non-opioid intracellular receptor 1 (Homo sapiens, UniProt Q99720); test: Binding affinity to sigma 1 receptor (unknown origin)
Sequence of Sigma non-opioid intracellular receptor 1 (Homo sapiens, UniProt Q99720) (Q99720 whole entry): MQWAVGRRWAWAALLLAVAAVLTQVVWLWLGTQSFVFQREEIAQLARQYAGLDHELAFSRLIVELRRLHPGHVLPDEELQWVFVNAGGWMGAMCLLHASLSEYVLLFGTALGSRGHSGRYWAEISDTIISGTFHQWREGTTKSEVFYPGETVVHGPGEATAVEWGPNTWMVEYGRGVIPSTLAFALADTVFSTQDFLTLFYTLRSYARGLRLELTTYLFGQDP

Sequence of Sigma non-opioid intracellular receptor 1 (Cavia porcellus, UniProt Q60492) (Q60492 whole entry): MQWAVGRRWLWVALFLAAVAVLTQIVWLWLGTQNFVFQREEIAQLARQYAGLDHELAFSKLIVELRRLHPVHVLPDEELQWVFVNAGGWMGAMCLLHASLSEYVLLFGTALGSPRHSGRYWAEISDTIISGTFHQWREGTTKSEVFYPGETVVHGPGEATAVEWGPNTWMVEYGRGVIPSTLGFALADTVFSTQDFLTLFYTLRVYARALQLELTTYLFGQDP
Sequence of Sigma non-opioid intracellular receptor 1 (Cavia porcellus) (Q60492 whole entry): as above

SMILES	Ki [1] [µM]	Ratio Ki (Cavia porcellus)	Ki [2] [µM]	further results
O=C1CCc2ccc(OCCCCN3CCOCC3)cc2N1Cc1ccccc1	0.53	8.8	0.0602	–
Cc1ccc(CN2C(=O)CCc3ccc(OCCCN4CCCCC4)cc32)cc1	0.825	488	0.00169	–
O=C1CCN(CCCOc2ccc3c(c2)N(Cc2ccccc2)C(=O)CC3)CC1	1.8	18.3	0.0982	–
O=C1CCc2ccc(OCCCN3CCN(c4ccccc4)CC3)cc2N1Cc1ccccc1	> 2	–	0.341	–
O=C1CCc2ccc(OCCCCCCN3CCOCC3)cc2N1Cc1ccccc1	2	–	0.682	–
O=C1CCc2ccc(OCCN3CCOCC3)cc2N1Cc1ccccc1	> 2	–	> 2	–
O=C1CCc2cc(OCCCCCCN3CCOCC3)ccc2N1Cc1ccccc1	> 2	–	0.852	–
O=C1CCc2ccc(OCCCN3CCCCC3)cc2N1Cc1ccc(F)cc1	1.3	1070	0.00122	inhibition in vivo at 80 mg/kg (Mus musculus [3]; route intraperitoneal): 87.7%; Ratio Ki [4]: 0.86; inhibition in vivo at 160 mg/kg (Mus musculus [5]; route intraperitoneal): 97.6%; inhibition in vivo at 160 mg/kg (Mus musculus [6]; route intraperitoneal): 98.2%; inhibition in vivo at 80 mg/kg (Mus musculus [7]; route intraperitoneal): 84.8%; inhibition in vivo at 40 mg/kg (Mus musculus [8]; route intraperitoneal): 30.5%; ED50 (Mus musculus [9]): 49.4 mg/kg; inhibition (Mus musculus [9]): Dose-dependent effect; inhibition in vivo at 40 mg/kg (Mus musculus [10]; route intraperitoneal): 33.4%; ED50 (Mus musculus [11]): 50.5 mg/kg; inhibition (Mus musculus [11]): Dose-dependent effect; Time (Mus musculus [12]): 12.08 s; Time (Mus musculus [13]): 36.13 s
O=C1CCc2ccc(OCCCN3CCCC3)cc2N1Cc1ccccc1	0.55	23.1	0.0238	–
O=C1CCc2ccc(OCCCN3CCOCC3)cc2N1Cc1ccccc1	0.471	31.8	0.0148	–
O=C1CCc2ccc(OCCCCCN3CCOCC3)cc2N1Cc1ccccc1	1.81	20.4	0.0884	–
COc1cccc2c1CCC(=O)N2CCCN1CCN(c2cccc(Cl)c2)CC1	–	–	–	IC50 [14]: 0.047 µM
O=C1CCc2ccc(OCCCCN3CCOCC3)cc2N1CCc1ccccc1	1.21	26.8	0.0448	–
O=C1CCc2cc(OCCCN3CCOCC3)ccc2N1Cc1ccccc1	1.12	1.4	0.792	–
Cc1cc(OCCN2CCOCC2)nn1-c1ccc2ccccc2c1	> 2	> 190	0.0105	Time (Mus musculus [12]): 8.63 s; Time (Mus musculus [13]): 27.34 s
CC1CCN(CCCOc2ccc3c(c2)N(Cc2ccc(F)cc2)C(=O)CC3)CC1	0.96	1250	0.00077	inhibition (Mus musculus [3]): Active; Ratio Ki [4]: 0.91; inhibition (Mus musculus [5]): Active; inhibition (Mus musculus [6]): Active; inhibition (Mus musculus [7]): Active; inhibition (Mus musculus [8]): Active; inhibition (Mus musculus [10]): Active; Time (Mus musculus [12]): 34.82 s; Time (Mus musculus [13]): 89.75 s
Cc1ccc(CN2C(=O)CCc3ccc(OCCCN4CCC(C)CC4)cc32)cc1	0.755	507	0.00149	–
O=C1CCc2ccc(OCCCN3CCCCC3)cc2N1Cc1ccccc1	0.662	360	0.00184	–
O=C1CCc2cc(OCCCCCN3CCOCC3)ccc2N1Cc1ccccc1	0.43	6.1	0.0707	–
O=C1CCc2cc(OCCN3CCOCC3)ccc2N1Cc1ccccc1	> 2	–	> 2	–
O=C1CCc2cc(OCCCCN3CCOCC3)ccc2N1CCc1ccccc1	> 2	–	0.195	–

More lines, in order of falling Ki [1], values ahead:

Ki [1] [µM]	Ratio Ki (Cavia porcellus)	Ki [2] [µM]	SMILES	further results
0.409	6.1	0.0667	CC1CCN(CCCOc2ccc3c(c2)NC(=O)CC3)CC1	–
0.357	10.4	0.0343	CN1C(=O)CCc2ccc(OCCCN3CCCCC3)cc21	–
0.319	290	0.0011	CC1CCN(CCCOc2ccc3c(c2)N(Cc2ccccc2)C(=O)CC3)CC1	–
0.311	7.7	0.0402	CC1CCN(CCCOc2ccc3c(c2)N(C)C(=O)CC3)CC1	–
0.288	3.2	0.0891	O=C1CCc2ccc(OCCCN3CCCCC3)cc2N1	–
0.26	11.7	0.0222	O=C1CCc2cc(OCCCCN3CCOCC3)ccc2N1Cc1ccccc1	–
0.205	2.4	0.0832	CN(C)CCCOc1ccc2c(c1)N(Cc1ccccc1)C(=O)CC2	–
0.161	37.4	0.0043	CN1CCN(CCCOc2ccc3c(c2)N(Cc2ccccc2)C(=O)CC3)CC1	–
0.1	4.6	0.0216	O=C1CCc2ccc(OCCCN3CCOCC3)cc2N1CCc1ccccc1	–
0.0981	2.4	0.0402	O=C1CCc2cc(OCCCN3CCOCC3)ccc2N1CCc1ccccc1	–
0.0972	2.5	0.0394	CCN(CC)CCCOc1ccc2c(c1)N(Cc1ccccc1)C(=O)CC2	–
0.0492	–	–	Cc1ccccc1NC(=N)Nc1ccccc1C [DITOLYLGUANIDINE]	–
0.0364	–	–	O=C(CCCN1CCC(O)(c2ccc(Cl)cc2)CC1)c1ccc(F)cc1 [HALOPERIDOL]	–
